Legend:
[1] = target: GABA-A receptor; anion channel; assay: In vitro affinity against Benzodiazepine receptor binding to rat cortical membranes (using [3H]- flumazenil as radioligand).
In short: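 Male Wistar rat (~200 g) cerebral cortex membranes, washed in Tris-citrate 50 mM pH 7.1, 2 mg original tissue/mL. Filtered, then scintillation counting. Duplicates.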

[2] = target: GABA-A receptor; anion channel (Rattus norvegicus) (UniProt O09028+P15431+P18506+P18508+P19969+P20236+P23574+P23576+P28471+P28473+P30191+P62813+P63079+P63138+Q91ZM7+Q9ES14); assay: Ratio of Ki value without GABA and Ki value in the presence of GABA.; assay type: protein-complex assay

Compound | Ki [1] | GABA ratio [2]
Cc1ccc2oc(-c3ccccc3[N+](=O)[O-])cc(=O)c2c1 | 1000 nM | 1.49
O=c1cc(-c2ccccc2)oc2cccc(O)c12 [5-HYDROXYFLAVONE] | 1900 nM | 1.03
Cc1ccc2sc(-c3cccc([N+](=O)[O-])c3)cc(=O)c2c1 | 33 nM | 1.51
Cc1ccc2oc(-c3cccc([N+](=O)[O-])c3)cc(=O)c2c1[N+](=O)[O-] | 1.9 nM | 1.41
O=c1cc(-c2ccc(O)cc2)oc2cc(O)cc(O)c12 [APIGENIN] | 770 nM | 1.03
O=c1cc(-c2cccc([N+](=O)[O-])c2)oc2ccc([N+](=O)[O-])cc12 |  | 1.3
CCc1c(C(=O)OC)ncc2[nH]c3cc(OC)c(OC)cc3c12 | 7.6 nM | 0.57
O=c1cc(-c2cccc([N+](=O)[O-])c2)oc2ccc(Br)cc12 |  | 1.4
O=c1cc(-c2ccccc2)oc2cc(O)ccc12 [7-HYDROXYFLAVONE] | 4200 nM | 1.14
Cc1cccc(-c2cc(=O)c3cc(C)ccc3o2)c1 | 29 nM | 1.63
O=c1cc(-c2ccccc2)oc2ccc(O)cc12 [6-HYDROXYFLAVONE] | 400 nM | 1.06
O=c1cc(-c2ccccc2)oc2ccccc12 [FLAVONE] | 4200 nM | 1.05
O=c1cc(-c2ccc([N+](=O)[O-])cc2)oc2ccc([N+](=O)[O-])cc12 | 17000 nM | 
O=c1cc(-c2ccccc2)oc2cc(O)cc(O)c12 [CHRYSIN] | 920 nM | 0.9
O=c1c(Br)c(-c2ccccc2)oc2ccccc12 | > 75000 nM | 
O=c1cc(-c2ccccc2)oc2ccc3ccccc3c12 [BETA-NAPHTHOFLAVONE] | 1480 nM | 1.28
Cc1ccc2oc(-c3cccc([N+](=O)[O-])c3)cc(=O)c2c1 | 5.6 nM | 0.72
O=c1cc(-c2ccccc2)oc2ccc(Br)cc12 [6-BROMOFLAVONE] | 70 nM | 1.8
Cc1ccc2sc(-c3ccccc3)cc(=O)c2c1 | 310 nM | 1.35
Cc1ccc2oc(-c3ccccc3)cc(=O)c2c1 [6-METHYLFLAVONE] | 125 nM | 0.98
Cc1ccc2oc(-c3ccc([N+](=O)[O-])cc3)cc(=O)c2c1 | 7300 nM | 
COc1ccc2oc(-c3ccccc3)cc(=O)c2c1 [6-METHOXYFLAVONE] | 570 nM | 1.51

Reference: ChEMBL document CHEMBL1132447, “Structure-activity relationships and molecular modeling analysis of flavonoids binding to the benzodiazepine site of the rat brain GABA(A) receptor complex” (J Med Chem, 1999)
